From paper PMC5422321 (Drug Design, Development and Therapy, 2017)
“And” between values parts separate entries of the source, which are not always exact repeats. Identical values can stand only once. Like-named read-outs stand apart in the source and are kept apart here.

Columns and labels:
HDAC1 = HDAC1 (Homo sapiens, UniProt Q13547); test: HDAC biochemical assay
HDAC2 = HDAC2 (Homo sapiens, UniProt Q92769); test: HDAC biochemical assay
HDAC3 = HDAC3 (Homo sapiens, UniProt O15379); test: HDAC biochemical assay
HDAC4 = HDAC4 (Homo sapiens, UniProt P56524); test: HDAC biochemical assay
HDAC5 = HDAC5 (Homo sapiens, UniProt Q9UQL6); test: HDAC biochemical assay
HDAC6 = target: T1, HDAC6 (Homo sapiens, UniProt Q9UBN7); test: HDAC biochemical assay; details: AMC-labeled peptide substrate
T1 sequence (Q9UBN7 1-1215): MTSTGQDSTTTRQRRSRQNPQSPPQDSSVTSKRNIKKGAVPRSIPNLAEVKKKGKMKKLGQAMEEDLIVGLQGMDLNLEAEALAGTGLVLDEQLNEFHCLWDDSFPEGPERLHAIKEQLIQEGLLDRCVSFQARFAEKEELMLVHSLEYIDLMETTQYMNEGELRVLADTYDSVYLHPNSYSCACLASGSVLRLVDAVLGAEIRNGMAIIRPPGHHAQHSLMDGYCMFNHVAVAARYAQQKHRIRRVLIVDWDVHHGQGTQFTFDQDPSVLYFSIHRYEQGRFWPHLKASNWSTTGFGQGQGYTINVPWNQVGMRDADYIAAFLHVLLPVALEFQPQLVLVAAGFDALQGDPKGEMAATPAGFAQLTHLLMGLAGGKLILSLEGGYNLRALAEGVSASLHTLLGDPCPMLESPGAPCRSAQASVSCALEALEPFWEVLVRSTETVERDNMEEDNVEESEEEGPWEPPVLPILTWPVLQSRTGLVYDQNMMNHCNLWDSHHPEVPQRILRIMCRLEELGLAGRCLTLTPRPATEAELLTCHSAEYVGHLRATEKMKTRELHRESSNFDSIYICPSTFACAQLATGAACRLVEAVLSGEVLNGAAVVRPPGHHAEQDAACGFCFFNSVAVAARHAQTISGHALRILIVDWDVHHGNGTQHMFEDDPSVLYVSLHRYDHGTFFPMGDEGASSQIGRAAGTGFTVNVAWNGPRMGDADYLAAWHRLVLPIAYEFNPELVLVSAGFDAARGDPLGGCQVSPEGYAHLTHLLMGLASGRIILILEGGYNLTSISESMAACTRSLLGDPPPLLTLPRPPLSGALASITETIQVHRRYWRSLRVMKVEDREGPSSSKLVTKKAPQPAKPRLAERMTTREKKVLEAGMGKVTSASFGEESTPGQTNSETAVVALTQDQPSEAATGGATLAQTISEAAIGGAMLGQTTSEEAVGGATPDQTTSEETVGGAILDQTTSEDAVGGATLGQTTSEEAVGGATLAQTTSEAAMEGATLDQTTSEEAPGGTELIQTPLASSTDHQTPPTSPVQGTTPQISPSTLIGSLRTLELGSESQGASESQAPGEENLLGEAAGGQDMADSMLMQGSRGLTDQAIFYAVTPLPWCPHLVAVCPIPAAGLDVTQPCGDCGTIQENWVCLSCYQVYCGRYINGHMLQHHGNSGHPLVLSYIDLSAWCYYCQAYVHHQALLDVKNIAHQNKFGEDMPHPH

HDAC7 = target: T2, HDAC7 (Homo sapiens, UniProt Q8WUI4); test: HDAC biochemical assay
T2 sequence (Q8WUI4 1-952): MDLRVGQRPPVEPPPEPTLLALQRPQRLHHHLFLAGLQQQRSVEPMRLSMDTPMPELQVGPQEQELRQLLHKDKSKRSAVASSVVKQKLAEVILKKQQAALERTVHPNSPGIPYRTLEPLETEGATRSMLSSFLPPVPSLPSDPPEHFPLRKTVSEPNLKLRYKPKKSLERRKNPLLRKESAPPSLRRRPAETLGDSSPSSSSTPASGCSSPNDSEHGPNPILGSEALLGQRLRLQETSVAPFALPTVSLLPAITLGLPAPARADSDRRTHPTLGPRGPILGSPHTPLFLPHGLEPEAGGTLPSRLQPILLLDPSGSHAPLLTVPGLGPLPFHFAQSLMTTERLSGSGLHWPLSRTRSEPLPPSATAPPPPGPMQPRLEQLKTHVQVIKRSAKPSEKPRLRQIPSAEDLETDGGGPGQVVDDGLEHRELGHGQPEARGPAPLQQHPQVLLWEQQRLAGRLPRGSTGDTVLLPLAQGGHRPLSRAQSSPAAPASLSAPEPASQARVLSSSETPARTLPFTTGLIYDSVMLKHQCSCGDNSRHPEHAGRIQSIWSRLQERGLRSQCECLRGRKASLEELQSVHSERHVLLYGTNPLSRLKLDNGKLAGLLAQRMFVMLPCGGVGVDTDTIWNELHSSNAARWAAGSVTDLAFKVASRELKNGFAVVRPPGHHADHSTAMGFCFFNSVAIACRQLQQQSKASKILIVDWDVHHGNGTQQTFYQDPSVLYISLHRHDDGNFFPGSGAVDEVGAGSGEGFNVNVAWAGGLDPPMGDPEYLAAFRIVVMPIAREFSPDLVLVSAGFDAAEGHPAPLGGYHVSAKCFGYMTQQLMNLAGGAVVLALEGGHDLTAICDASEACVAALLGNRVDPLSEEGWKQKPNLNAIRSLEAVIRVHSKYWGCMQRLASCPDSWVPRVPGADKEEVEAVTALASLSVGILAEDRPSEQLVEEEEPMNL

HDAC8 = target: T3, HDAC8 (Homo sapiens, UniProt Q9BY41); test: HDAC biochemical assay; details: RHKAcKAc-AMC substrate
T3 sequence (Q9BY41 1-377): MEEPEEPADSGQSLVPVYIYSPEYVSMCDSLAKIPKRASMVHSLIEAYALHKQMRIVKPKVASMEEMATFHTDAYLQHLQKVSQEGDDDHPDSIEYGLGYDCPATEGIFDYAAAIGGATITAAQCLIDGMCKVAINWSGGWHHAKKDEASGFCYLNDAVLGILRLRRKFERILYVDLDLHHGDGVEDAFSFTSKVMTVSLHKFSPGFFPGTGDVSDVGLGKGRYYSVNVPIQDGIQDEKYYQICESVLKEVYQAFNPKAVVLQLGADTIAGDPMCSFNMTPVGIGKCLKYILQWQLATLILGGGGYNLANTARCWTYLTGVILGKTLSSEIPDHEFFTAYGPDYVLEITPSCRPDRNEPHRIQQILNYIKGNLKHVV

HDAC9 = HDAC9 (Homo sapiens, UniProt Q9UKV0); test: HDAC biochemical assay
HDAC10 = target: T4, HDAC10 (Homo sapiens, UniProt Q969S8); test: HDAC biochemical assay
T4 sequence (Q969S8 1-669): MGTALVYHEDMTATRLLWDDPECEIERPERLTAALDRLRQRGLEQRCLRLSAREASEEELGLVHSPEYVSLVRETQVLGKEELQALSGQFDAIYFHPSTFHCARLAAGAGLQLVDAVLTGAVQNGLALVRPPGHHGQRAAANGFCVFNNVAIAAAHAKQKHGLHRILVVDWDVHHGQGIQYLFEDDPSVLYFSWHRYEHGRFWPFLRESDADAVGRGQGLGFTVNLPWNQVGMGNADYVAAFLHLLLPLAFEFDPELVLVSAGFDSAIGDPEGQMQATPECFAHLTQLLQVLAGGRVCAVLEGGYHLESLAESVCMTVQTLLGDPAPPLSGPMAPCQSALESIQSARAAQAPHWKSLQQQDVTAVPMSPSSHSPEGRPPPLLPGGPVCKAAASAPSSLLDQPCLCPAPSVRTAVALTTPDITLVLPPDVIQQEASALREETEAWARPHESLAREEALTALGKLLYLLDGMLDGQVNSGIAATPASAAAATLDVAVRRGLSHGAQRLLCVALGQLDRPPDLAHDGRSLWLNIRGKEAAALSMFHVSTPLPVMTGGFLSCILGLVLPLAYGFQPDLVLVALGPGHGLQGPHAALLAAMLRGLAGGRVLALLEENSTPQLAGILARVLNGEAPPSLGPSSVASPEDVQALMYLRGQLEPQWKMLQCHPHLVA

HDAC11 = target: T5, HDAC11 (Homo sapiens, UniProt Q96DB2); test: HDAC biochemical assay
T5 sequence (Q96DB2 1-347): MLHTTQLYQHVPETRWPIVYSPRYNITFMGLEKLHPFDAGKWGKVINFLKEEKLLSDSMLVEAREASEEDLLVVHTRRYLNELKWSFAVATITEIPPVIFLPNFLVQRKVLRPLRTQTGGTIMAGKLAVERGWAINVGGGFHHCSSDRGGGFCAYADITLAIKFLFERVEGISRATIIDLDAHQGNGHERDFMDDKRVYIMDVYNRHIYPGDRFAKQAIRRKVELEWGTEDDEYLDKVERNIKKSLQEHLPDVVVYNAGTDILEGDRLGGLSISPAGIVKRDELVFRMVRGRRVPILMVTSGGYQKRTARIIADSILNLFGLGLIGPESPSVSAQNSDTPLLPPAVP

[1] = system: α-tubulin acetylation in PC-3 cells; test: Western blot of acetylated α-tubulin in PC-3 cells; assay type: cell-based, human; details: 18 h
How it was run: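 PC-3 cells seeded overnight in complete medium, then treated 18 h with test compound (10 doses, threefold dilution). Washed with PBS and lysed in 1× SDS sample buffer. Lysates resolved on 12% Bis-Tris SDS-PAGE and transferred to nitrocellulose. Blocked 1 h in 3% nonfat milk, probed overnight with anti-acetyl-tubulin and a fluorescent secondary, scanned, then reprobed for total α-tubulin. One of three experiments shown.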

[2] = system: histone H3 acetylation in PC-3 cells; test: Western blot of histone H3 acetylation in PC-3 cells; assay type: cell-based, human; details: data not shown
several HDAC subtypes = test: Primary screening at 10 µM in HDAC enzymatic assay; assay type: biochemical; details: 10 µM of compound
How it was run: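 Recombinant HDACs run with fluorogenic AMC peptides: RHKKAc-AMC for HDAC1, 2, 3, 6, 10 and 11; RHKAcKAc-AMC for HDAC8; acetyl-Lys(trifluoroacetyl)-AMC for HDAC4, 5, 7 and 9. Substrate then added; developer digests deacetylated product; AMC fluorescence read.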

11 HDACs = test: HDAC biochemical assay, panel statements; details: up to 10 µM dose

HDAC9, sequence (Q9UKV0 whole entry): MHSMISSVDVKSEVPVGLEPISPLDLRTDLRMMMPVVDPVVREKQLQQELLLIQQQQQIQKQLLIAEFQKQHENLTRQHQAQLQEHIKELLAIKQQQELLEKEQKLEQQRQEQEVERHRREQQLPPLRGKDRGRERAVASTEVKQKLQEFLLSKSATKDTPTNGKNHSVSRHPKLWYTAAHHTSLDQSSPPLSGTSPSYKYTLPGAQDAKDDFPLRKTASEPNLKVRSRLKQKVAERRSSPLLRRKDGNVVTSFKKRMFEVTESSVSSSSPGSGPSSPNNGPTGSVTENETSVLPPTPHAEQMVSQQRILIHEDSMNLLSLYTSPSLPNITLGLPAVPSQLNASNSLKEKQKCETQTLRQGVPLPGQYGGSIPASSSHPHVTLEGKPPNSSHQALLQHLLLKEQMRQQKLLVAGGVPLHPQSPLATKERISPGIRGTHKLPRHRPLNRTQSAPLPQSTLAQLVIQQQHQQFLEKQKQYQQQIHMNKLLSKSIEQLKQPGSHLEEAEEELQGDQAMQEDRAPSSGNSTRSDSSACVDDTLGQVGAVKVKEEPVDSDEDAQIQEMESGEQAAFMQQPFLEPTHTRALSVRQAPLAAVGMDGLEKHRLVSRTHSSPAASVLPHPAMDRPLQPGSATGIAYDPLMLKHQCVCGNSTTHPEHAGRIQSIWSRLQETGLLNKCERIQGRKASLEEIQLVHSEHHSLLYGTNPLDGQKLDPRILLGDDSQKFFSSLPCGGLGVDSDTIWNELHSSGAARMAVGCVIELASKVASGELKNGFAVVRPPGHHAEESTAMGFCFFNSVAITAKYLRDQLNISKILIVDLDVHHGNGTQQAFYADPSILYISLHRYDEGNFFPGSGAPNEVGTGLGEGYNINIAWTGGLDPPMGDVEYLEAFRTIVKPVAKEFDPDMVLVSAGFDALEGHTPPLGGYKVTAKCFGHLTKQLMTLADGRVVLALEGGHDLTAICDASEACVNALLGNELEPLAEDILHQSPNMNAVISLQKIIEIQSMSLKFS
HDAC1, sequence (Q13547 whole entry): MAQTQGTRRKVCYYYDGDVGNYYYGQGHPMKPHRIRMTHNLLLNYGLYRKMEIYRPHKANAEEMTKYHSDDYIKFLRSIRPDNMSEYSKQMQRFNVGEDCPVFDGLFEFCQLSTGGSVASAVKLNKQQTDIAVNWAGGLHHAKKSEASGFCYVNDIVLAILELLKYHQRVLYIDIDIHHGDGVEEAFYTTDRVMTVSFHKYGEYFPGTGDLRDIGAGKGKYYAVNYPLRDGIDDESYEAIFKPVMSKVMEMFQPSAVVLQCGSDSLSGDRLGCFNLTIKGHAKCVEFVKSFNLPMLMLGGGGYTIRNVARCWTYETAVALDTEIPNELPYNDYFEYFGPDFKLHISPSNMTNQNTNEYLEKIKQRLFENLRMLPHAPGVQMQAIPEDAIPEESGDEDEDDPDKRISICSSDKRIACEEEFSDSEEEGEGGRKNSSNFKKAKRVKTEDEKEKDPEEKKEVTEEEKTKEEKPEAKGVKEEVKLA
HDAC2, sequence (Q92769 whole entry): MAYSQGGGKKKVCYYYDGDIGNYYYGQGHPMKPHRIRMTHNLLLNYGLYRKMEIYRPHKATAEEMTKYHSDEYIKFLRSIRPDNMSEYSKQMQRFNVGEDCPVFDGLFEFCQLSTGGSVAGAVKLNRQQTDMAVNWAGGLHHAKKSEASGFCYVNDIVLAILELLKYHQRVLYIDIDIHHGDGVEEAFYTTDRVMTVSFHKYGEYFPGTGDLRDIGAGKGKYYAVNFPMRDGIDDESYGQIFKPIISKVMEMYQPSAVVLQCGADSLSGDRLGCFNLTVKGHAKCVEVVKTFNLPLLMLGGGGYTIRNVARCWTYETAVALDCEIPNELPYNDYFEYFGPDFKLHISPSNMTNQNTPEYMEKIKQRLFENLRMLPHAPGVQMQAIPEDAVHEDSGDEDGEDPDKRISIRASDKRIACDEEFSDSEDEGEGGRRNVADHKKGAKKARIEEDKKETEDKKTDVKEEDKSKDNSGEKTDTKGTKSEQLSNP
HDAC4, sequence (P56524 whole entry): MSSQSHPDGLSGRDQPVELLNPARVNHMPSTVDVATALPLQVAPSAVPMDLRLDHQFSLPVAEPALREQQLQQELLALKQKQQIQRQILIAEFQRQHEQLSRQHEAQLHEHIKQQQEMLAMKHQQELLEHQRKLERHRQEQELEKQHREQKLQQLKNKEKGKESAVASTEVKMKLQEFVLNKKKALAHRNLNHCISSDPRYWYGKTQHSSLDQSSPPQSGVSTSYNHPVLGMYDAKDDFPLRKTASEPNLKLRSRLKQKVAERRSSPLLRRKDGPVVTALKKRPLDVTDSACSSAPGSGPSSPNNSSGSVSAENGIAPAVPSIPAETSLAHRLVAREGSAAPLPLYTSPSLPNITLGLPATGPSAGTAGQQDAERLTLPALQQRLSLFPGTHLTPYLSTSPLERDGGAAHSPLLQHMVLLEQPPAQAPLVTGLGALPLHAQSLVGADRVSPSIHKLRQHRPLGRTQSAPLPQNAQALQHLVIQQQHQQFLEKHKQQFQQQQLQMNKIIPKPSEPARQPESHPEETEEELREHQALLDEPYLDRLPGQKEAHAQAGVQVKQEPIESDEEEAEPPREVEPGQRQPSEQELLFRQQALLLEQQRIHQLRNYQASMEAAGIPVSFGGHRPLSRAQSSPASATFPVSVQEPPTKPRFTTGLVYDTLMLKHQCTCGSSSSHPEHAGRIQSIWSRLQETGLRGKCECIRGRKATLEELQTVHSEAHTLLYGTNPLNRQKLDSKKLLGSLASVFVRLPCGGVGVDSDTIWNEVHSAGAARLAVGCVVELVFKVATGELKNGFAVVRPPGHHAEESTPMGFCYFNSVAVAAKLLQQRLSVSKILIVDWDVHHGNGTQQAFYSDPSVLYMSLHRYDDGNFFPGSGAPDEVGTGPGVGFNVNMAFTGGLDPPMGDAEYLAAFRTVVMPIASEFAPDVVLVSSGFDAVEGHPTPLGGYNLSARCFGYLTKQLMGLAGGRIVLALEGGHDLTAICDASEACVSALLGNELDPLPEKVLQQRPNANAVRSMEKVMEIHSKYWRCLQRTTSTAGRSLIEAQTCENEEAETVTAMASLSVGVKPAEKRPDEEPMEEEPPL
HDAC3, sequence (O15379 whole entry): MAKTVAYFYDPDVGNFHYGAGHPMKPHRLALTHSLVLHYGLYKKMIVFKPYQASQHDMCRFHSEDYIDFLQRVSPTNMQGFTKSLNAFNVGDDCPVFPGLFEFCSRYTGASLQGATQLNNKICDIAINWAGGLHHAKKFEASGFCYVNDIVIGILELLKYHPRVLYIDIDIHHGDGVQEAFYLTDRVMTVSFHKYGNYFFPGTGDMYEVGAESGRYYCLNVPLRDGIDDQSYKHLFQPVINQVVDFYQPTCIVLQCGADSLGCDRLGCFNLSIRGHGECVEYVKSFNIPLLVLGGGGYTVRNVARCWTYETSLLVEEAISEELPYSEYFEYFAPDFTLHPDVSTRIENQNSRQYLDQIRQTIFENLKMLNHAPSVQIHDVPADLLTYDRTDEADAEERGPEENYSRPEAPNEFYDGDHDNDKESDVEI
HDAC3, sequence (Q9Y618 395-489 partner limits assumed): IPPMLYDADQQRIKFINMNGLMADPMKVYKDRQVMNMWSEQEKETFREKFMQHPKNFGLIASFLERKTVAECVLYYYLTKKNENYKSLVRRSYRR
HDAC5, sequence (Q9UQL6 whole entry): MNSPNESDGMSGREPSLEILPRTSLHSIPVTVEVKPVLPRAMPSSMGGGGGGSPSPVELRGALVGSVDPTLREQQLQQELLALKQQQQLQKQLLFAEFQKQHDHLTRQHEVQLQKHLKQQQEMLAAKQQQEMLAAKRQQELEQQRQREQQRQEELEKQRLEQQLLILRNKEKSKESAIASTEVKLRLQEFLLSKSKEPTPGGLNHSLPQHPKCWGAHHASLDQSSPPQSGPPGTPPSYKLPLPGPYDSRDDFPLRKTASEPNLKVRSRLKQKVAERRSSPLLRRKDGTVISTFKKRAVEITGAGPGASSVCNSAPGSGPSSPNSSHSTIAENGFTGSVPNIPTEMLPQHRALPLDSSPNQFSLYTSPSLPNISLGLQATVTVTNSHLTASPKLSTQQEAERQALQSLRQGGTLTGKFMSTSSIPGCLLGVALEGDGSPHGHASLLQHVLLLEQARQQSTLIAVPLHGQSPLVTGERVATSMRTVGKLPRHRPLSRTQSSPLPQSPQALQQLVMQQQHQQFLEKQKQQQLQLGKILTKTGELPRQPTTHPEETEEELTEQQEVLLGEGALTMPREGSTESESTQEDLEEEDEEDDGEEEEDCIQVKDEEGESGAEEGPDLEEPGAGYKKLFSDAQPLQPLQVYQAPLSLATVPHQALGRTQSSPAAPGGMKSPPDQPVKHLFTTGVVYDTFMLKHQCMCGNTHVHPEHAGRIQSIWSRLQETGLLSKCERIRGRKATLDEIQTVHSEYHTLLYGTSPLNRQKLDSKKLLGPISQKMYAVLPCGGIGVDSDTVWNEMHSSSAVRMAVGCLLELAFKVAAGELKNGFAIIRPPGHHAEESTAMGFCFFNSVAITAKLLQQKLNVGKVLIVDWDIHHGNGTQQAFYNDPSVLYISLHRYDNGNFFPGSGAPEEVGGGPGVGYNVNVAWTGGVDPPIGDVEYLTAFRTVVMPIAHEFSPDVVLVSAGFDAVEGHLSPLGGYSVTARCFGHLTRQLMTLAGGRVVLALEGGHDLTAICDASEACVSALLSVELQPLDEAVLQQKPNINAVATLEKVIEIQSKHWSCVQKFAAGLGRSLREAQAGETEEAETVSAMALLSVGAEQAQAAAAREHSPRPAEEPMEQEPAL

| IC50 (HDAC1; HDAC1 IC50, biochemical HDAC assay, AMC-labeled peptide substrate) [µM] | IC50 (HDAC5) [µM] | IC50 (HDAC9) [µM] | Compound | IC50 (HDAC1) [µM] | IC50 (HDAC2) [µM] | IC50 (HDAC3) [µM] | IC50 (HDAC4) [µM] | IC50 (HDAC5; HDAC5 IC50, biochemical HDAC assay, acetyl-Lys(trifluoroacetyl)-AMC substrate) [µM] | IC50 (HDAC6) [µM] | IC50 (HDAC7) [µM] | IC50 (HDAC8) | IC50 (HDAC9; HDAC9 IC50, biochemical HDAC assay, acetyl-Lys(trifluoroacetyl)-AMC substrate) [µM] | IC50 (HDAC10) [µM] | IC50 (HDAC11) [µM] | acetylated α-tubulin level [1] | effect on acetylation/deacetylation of histone H3 [2] | inhibition in primary screening (several HDAC subtypes) [%] | inhibition of the other HDAC subtypes (other than HDAC5, HDAC6, HDAC8, HDAC9) (11 HDACs) |
| --- | --- | --- | --- | --- | --- | --- | --- | --- | --- | --- | --- | --- | --- | --- | --- | --- | --- | --- |
| – | – | – | O=c1c2ccccc2[se]n1-c1ccccc1 [Ebselen, 2-phenyl-1,2-benzisoselenazol-3(2H)-one] | > 10 | > 10 | > 10 | > 10 | 3.49 | 6.99 | > 10 | 1.2 µM and 1.21 µM | 3.75 | > 10 | > 10 | not observed | not observed | > 50 | no significant inhibition |
| 3.62 | 1.57 | 3.77 | Cc1ccccc1-n1sc2cc(F)ccc2c1=O [Thr101, 6-Fluoro-2-o-tolylbenzo[d] isothiazol-3(2H)-one] | – | > 10 | 4.24 | 6.07 | – | 4.14 | 3.43 | – | – | > 10 | > 10 | – | – | – | – |
| – | – | – | O=C(CCCCCCNC(=O)c1cnc(N(c2ccccc2)c2ccccc2)nc1)NO [ACY-1215] | – | – | – | – | – | – | – | – | – | – | – | significantly increased | – | – | – |
